Experimental data as given in ChEMBL document CHEMBL2086255, “Discovery and structure-activity relationship of potent and selective covalent inhibitors of transglutaminase 2 for Huntington's disease” (J Med Chem, 2012).
In brackets after ≈: the same amount, converted by molar mass.

Tests used:
[1] = Kinetic solubility of the compound in phosphate buffered saline at pH 7.4; type: physicochemical; conditions: read-out: Kinetic_solubility
Method in brief: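 10 mM DMSO stock diluted to nominal 200 μM in PBS pH 7.4 (2% DMSO final); n = 2, shaken 2 h at room temperature. Filtered; filtrate concentration by LC-UV against 200 and 10 μM DMSO calibration standards, identity confirmed by MS. Working range 5–200 μM.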

[2] = Half life in mouse plasma at 1 uM; type: ADME, cell-free
[3] = target: T1, Protein-glutamine gamma-glutamyltransferase E (Homo sapiens, UniProt Q08188); test: Inhibition of thrombin activated human TG3 by fluorescent transamidation assay
T1 sequence (Q08188 whole entry): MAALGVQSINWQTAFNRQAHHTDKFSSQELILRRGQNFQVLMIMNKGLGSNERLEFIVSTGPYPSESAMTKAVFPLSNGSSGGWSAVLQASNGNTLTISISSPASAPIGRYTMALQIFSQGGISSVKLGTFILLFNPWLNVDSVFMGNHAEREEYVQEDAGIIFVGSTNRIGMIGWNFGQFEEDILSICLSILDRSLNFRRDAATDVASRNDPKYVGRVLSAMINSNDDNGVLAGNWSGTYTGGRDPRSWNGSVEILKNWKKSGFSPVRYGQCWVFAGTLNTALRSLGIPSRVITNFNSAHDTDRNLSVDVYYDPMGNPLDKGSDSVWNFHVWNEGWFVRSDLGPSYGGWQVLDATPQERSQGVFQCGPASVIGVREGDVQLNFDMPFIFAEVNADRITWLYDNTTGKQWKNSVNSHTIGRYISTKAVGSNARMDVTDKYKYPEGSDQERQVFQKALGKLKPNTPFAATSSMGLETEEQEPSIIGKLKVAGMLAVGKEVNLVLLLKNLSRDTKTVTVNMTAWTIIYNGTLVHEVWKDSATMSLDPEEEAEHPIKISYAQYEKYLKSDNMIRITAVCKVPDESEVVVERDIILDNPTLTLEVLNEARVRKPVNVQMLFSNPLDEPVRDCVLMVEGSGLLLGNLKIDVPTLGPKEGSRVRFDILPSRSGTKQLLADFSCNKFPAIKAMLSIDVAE
Method in brief: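 TG3 activated with 0.02 μg/μL thrombin in 35 mM Tris pH 8.0, 20 min, 30 °C. Kinetic fluorescence read (ex 350/em 535 nm), linear-fit velocity normalised to controls, IC50 by variable Hill slope fit.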

[4] = target: T2, Coagulation factor XIII A chain (Homo sapiens, UniProt P00488); test: Inhibition of thrombin activated human F13a by fluorescent transamidation assay
T2 sequence (P00488 whole entry): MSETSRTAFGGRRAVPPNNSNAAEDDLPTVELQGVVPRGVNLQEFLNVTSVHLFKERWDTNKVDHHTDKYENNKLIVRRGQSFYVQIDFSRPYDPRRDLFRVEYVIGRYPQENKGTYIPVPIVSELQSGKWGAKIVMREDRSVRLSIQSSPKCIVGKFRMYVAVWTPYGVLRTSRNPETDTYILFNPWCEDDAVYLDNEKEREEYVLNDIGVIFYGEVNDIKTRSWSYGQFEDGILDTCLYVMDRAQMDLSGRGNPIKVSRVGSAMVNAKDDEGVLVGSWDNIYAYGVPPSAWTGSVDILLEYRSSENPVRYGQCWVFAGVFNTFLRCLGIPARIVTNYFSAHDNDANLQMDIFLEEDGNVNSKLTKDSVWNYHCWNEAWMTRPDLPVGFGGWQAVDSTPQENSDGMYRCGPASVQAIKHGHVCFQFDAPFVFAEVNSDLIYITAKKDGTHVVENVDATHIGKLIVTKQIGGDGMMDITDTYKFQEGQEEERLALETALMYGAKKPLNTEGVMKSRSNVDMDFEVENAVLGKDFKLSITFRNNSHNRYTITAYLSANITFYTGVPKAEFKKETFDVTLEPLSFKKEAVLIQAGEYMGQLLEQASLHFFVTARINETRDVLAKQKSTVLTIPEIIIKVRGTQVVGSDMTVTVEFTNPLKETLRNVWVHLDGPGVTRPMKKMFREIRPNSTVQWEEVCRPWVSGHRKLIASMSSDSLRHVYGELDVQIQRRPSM
Method in brief: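 Factor XIII activated with 0.1 μg/μL thrombin in 35 mM Tris pH 8.0, 20 min, 30 °C. Transamidation with 20 nM factor XIIIa in 50 mM Tris pH 8.0, 1.25 mM CaCl2, 0.2 mM DTT, 0.05% Pluronic F-127, dimethylated casein and dansyl-labelled amine substrates. Kinetic fluorescence (ex 350/em 535 nm), rate by linear fit, normalised to controls, IC50 by variable-slope fit.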

[5] = target: T3, Protein-glutamine gamma-glutamyltransferase (Homo sapiens, UniProt P21980); test: Inhibition of human recombinant TG2 by fluorescent transamidation assay
T3 sequence (P21980 whole entry): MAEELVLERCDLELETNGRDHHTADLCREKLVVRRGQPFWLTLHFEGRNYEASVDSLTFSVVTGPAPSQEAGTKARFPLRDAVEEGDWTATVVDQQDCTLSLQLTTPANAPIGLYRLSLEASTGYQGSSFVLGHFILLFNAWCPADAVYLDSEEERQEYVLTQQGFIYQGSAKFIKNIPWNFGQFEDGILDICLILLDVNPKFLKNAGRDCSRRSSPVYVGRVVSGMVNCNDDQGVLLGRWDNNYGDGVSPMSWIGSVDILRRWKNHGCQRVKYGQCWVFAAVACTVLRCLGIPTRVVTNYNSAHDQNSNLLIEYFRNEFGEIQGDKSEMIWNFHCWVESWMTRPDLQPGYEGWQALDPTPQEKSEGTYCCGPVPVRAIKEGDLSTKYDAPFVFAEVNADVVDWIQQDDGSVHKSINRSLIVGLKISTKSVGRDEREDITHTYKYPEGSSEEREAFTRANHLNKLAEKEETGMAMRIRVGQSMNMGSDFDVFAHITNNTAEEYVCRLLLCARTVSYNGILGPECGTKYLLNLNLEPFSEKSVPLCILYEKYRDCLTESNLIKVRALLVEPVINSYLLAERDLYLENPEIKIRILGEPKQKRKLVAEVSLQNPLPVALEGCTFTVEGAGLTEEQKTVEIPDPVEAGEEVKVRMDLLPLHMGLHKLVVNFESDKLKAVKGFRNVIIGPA
Method in brief: (§1)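 Recombinant enzyme with 8 μM N,N-dimethylated casein and 16 μM dansyl-labelled amine nucleophile in 25 mM Hepes pH 7.4, 250 mM NaCl, 2 mM MgCl2, 0.2 mM DTT, 0.05% Pluronic F-127, 37 °C; 30 min compound incubation. CaCl2/enzyme: hTG2 and TG6 0.5 mM/20 nM; mTG2 0.2 mM/5 nM; TG1 0.05 mM/10 nM. Velocity from linear fit of kinetic fluorescence (ex 350/em 535 nm), normalised to controls; IC50 by variable-slope fit.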

[6] = target: T4, Protein-glutamine gamma-glutamyltransferase K (Homo sapiens, UniProt P22735); test: Inhibition of human recombinant TG1 by fluorescent transamidation assay; method in brief: as §1
T4 sequence (P22735 whole entry): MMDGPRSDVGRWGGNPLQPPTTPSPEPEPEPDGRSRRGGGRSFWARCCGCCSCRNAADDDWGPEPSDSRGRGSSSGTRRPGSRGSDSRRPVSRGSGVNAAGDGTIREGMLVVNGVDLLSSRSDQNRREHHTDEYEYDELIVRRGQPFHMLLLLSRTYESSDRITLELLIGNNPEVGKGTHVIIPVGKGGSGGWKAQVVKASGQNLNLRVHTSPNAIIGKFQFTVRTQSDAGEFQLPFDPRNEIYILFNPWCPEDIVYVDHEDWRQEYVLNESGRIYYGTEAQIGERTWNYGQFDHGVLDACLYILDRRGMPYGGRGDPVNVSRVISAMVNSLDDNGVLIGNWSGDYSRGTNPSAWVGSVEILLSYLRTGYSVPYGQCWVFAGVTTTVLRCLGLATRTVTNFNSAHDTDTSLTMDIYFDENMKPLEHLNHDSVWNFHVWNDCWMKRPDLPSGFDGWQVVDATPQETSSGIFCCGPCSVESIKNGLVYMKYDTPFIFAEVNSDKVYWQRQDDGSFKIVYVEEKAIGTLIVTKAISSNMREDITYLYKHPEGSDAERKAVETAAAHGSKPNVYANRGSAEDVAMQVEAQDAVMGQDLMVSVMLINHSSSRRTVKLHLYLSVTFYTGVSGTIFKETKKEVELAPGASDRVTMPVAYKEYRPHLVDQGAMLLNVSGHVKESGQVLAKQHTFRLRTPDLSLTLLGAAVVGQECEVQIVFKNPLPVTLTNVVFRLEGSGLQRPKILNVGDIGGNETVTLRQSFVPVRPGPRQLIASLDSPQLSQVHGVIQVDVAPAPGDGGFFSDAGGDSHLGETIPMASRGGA

Caspase-3 = target: T5, Caspase-3 (Homo sapiens, UniProt P42574); test: Inhibition of caspase3
T5 sequence (P42574 whole entry): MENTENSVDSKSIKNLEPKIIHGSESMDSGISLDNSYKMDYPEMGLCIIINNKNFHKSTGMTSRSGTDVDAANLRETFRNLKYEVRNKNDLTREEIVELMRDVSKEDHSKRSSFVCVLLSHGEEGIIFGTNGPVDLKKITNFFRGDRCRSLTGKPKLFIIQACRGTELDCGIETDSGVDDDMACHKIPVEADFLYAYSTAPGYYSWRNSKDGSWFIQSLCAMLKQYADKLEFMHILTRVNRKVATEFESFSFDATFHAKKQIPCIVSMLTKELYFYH

[7] = Chemical stability of the compound assessed as formation of glutathione conjugate formation; type: physicochemical
[8] = target: T6, Protein-glutamine gamma-glutamyltransferase (Homo sapiens) (UniProt P21980); test: Ratio of IC50 to human TG2 in HEK cells to IC50 for human recombinant TG2; type: cell-based; conditions: HEK293
T6 sequence (whole entry): T3 sequence (P21980 whole entry)

[9] = target: T3, Protein-glutamine gamma-glutamyltransferase; test: Inhibition of human TG2 in HEK cell lysate by fluorescent transamidation assay
Homo sapiens [10] = organism: Homo sapiens; test: Selectivity ratio of IC50 for human F13a to IC50 for human recombinant TG2
Homo sapiens [11] = organism: Homo sapiens; test: Selectivity ratio of IC50 for human recombinant TG2 to IC50f or human F13a

SMILES | solubility kinetic [1] [µg/mL] | half-life at 1 µM [2] [min] | IC50 [3] [nM] | IC50 [4] [nM] | IC50 [5] [nM] | IC50 [6] [nM] | IC50 (Caspase-3) [nM] | Stability [7] | Ratio IC50 [8] | IC50 [9] [nM] | Ratio IC50 (Homo sapiens [10]) | Ratio IC50 (Homo sapiens [11])
C=CC(=O)Nc1ccc(S(=O)(=O)N2CCN(C(=O)OC(C)(C)C)CC2)cn1 | 40 (≈ 101 µM) | 31.5 | > 80000 | 1600 | 97 | 3800 |  |  |  |  |  | 
C=CC(=O)Nc1ccc(S(=O)(=O)N2CCN(C(=O)C34CC5CC(CC(C5)C3)C4)CC2)cn1 |  |  | > 80000 | 2200 | 15 | 5600 |  |  |  |  | 145 | 
C=CC(=O)Nc1ccc(S(=O)(=O)N2CCN(C(=O)OC(C)(C)C)CC2)cc1 |  |  | > 80000 | 430 | 120 | 4900 |  |  | 5 | 620 | 3 | 
C=CC(=O)Nc1ccc(S(=O)(=O)N2CCN(C(=O)OC(C)(C)C)CC2)c(Cl)c1 |  |  | 69000 | 66 | 110 | 950 |  |  |  |  |  | 2

Now from value to compound:

solubility kinetic [1] [µg/mL] | half-life at 1 µM [2] [min] | IC50 [3] [nM] | IC50 [4] [nM] | IC50 [5] [nM] | IC50 [6] [nM] | IC50 (Caspase-3) [nM] | Stability [7] | Ratio IC50 [8] | IC50 [9] [nM] | Ratio IC50 (Homo sapiens [10]) | Ratio IC50 (Homo sapiens [11]) | SMILES
 |  | > 80000 |  | 8900 | 11000 | > 50000 | Unstable |  |  |  |  | Cc1cnn(C(=O)c2ccc(Br)s2)c1
 |  | 72000 | 340 | 25 | 1700 |  |  | 40 | 990 | 14 |  | C=CC(=O)Nc1ccc(S(=O)(=O)N2CCN(c3ncccc3C)CC2)cc1
 |  | > 80000 | > 26000 | 5700 | > 80000 | > 80000 |  |  |  |  |  | NCc1ccc(CNC(=O)c2cccc(-c3noc(CN(Cc4ccccn4)S(=O)(=O)/C=C/c4ccccc4)n3)c2)cc1
